Results of several laboratories.
Protocols differ between the studies behind these lines.
Transmembrane protease serine 6: Transmembrane protease serine 6 (Homo sapiens, UniProt Q8IU80)
Palmitoyl-protein thioesterase 1: Palmitoyl-protein thioesterase 1 (Homo sapiens, UniProt P50897)

| Compound | target | assay | setting | measurement | result |
| --- | --- | --- | --- | --- | --- |
| N=C(N)NCCC[C@H](NC(=O)[C@H](CC1CC1)NC(=O)[C@H](Cc1cscn1)NC(=O)CCc1ccccc1)C(=O)c1nc2ccccc2s1 | Transmembrane protease serine 6 | enzyme activity, inhibitor | 0.1 µM | remaining activity | 77% |
| O=C(CCCN1CC=C(n2c(=O)[nH]c3ccccc32)CC1)c1ccc(F)cc1 | Palmitoyl-protein thioesterase 1 | enzyme activity, inhibitor | 125 µM | inhibition | 1.07% |
| C=CC(=O)N1CCC(COCC(=O)N2CCN(c3nc(-c4cnc(N)nc4C(F)F)nc(N4CCOC[C@@H]4C)n3)CC2)CC1 | Ribosomal protein S6 kinase alpha-2, C-terminal kinase domain (RPS6KA2, Homo sapiens, UniProt Q15349) | binding, competition with immobilised ligand | 1 µM | remaining binding | 90% |
| O=C1OCCN1/N=C/c1ccc([N+](=O)[O-])o1 | Palmitoyl-protein thioesterase 1 | enzyme activity, inhibitor | 125 µM | inhibition | 29% |
| CC(C)[C@@H](NC(=O)[C@H](Cc1cscn1)NC(=O)CCc1ccccc1)C(=O)N[C@@H](CCCNC(=N)N)C(=O)c1nc2ccccc2s1 | Transmembrane protease serine 6 | enzyme activity, inhibitor | 0.1 µM | remaining activity | 68% |
| COc1cc(-c2cncc3c2CN(C)Cc2cc(N4CCNCC4)ccc2-3)cc(OC)c1OC | Muscle, skeletal receptor tyrosine-protein kinase (MUSK, Homo sapiens, UniProt O15146) | enzyme activity, inhibitor | 1 µM | remaining activity | 113% |
| NC(=O)c1c(OCc2c(F)cc(Br)cc2F)nsc1NC(=O)NCCCCN1CCCC1 | Palmitoyl-protein thioesterase 1 | enzyme activity, inhibitor | 125 µM | inhibition | 8.63% |
| CNc1ncc2c(/C=C/C(=O)N3CCC(OC)CC3)nn(Cc3cccc(C(F)(F)F)c3)c2n1 | Epidermal growth factor receptor (EGFR, Homo sapiens, UniProt P00533) | enzyme activity, inhibitor, radiometric | 1 µM | remaining activity | 108% |
| CC(C)[C@@H](CC(=O)N[C@@H](CCCNC(=N)N)C(=O)c1nc2ccccc2s1)NC(=O)[C@H](Cc1cscn1)NC(=O)CCc1ccccc1 | Transmembrane protease serine 6 | enzyme activity, inhibitor | 0.1 µM | remaining activity | 100% |
| Cc1cc([C@@H](C)Nc2ccccc2C(=O)O)c2nc(N3CCC(F)(F)CC3)c(C#N)c(=O)n2c1 | Serine/threonine-protein kinase B-raf (BRAF, Homo sapiens, UniProt P15056) | binding, competition with immobilised ligand | 10 µM | remaining binding | 74% |
